In the library only some 1.4% were active in any assay of this set; here they are far more common.
SUMO Mot1 rescue: blocks SUMOylation pathway, rescuing yeast Mot1-301 growth. S. cerevisiae Mot1-301 growth rescue, ATP luminescence, 38.5C; percent above DMSO median, 100 means doubled. growth rescue, % at 18.8 µM. 320,000 compounds, 1% hits;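 active = every valid replicate shows activation above 250% relative to neutral control wells; inactive = the rest, any valid replicate at or below 250%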
HIF activator: HIF pathway transcriptional activation; U2OS HRE-luciferase reporter, luminescence; normalized: DMSO 0%, desferrioxamine 100%; activation, % at 7.5 µM (by protocol); 300,000 compounds, 0.32% hits; AID 1910;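 active = mean activation of at least 10% of the iron chelator positive control signal, with at least half of replicates also reaching 10%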
T cell HTS: T cell immune modulation candidate; AID 2052; 2C CD8+ T cell-vesicle binding, flow cytometry; active compounds read low; 330,000 compounds, 0.068% hits; response (vesicle binding), % at 7 µM;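 active = response, share of CD8 T cells binding vesicles, and their 90th percentile fluorescence all below set limits, cut at about 80% in these data, passing the limit was not always enough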;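 also: values below 100% mean blocked vesicle binding to the CD8+ T cells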
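System: murine 2C transgenic CD8+ T lymphocytes; also added: QL9-loaded Drosophila micro-vesicles; times: binding 1.5 h at 37 °C; measured by: flow cytometry, PE anti-B7-1 (FL2) versus Alexa647 anti-CD8 (FL8), PFA-fixed; control set: Peptide-free naked vesicles (low) and QL9 vesicles with 0.7% DMSO vehicle (high)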
GASC-1 inh: human JMJD2C demethylase inhibition; Q9H3R0; GST-JMJD2C(1-420) H3K9me3 demethylation, DELFIA europium; inhibition, % at 2.35 µM; 330,000 compounds, 0.069% hits;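 active = more than half of a compound's replicate wells show inhibition beyond 50%, single wells judged on their own value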;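 also: signal counts dimethyl H3K9 product captured on neutravidin plate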
Target sequence (Q9H3R0 1-420 limits assumed): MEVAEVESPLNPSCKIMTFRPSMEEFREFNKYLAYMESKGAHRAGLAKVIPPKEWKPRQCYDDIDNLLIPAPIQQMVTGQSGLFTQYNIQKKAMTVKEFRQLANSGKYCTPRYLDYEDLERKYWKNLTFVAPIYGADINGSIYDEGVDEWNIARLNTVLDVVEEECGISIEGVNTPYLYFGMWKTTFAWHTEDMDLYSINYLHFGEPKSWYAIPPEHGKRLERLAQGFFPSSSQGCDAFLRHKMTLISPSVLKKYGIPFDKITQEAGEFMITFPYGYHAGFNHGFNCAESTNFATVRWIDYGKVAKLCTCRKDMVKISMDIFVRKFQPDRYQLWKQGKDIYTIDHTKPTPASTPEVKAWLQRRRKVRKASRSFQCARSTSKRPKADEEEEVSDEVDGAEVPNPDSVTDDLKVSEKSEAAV
Hits are given with their value; – = inactive; · = not tested or not shown; + = active, no number.

SMILES	SUMO Mot1 rescue	HIF activator	T cell HTS	GASC-1 inh
CC(C)C(NC(=O)c1ccc(F)cc1)C(=O)NCC1CCCO1 (centres undefined)	–	–	–	–
Cc1cccc(C(=O)CC(=O)c2cc(Cl)ccc2O)c1	–	–	–	–
CCOC(=O)c1c(C)[nH]c(C)c1S(=O)(=O)N1c2ccccc2CC1C (centres undefined)	–	31.5	–	–
O=C(O)CNC(=S)N(Cc1ccccc1F)C1CCCCC1	+	–	–	–
COCc1nc2sc3c(c2c(=O)[nH]1)CCCC3	481	–	–	–
O=C(N/N=C/c1c(O)ccc2ccccc12)c1ccc(CO)nc1	–	33.7	–	–
COc1ccc(C2=CC(=O)C[C@H](c3ccc(F)cc3)C2)c(OC)c1	–	·	–	–
COc1ccc(NC(=O)C2CCN(S(=O)(=O)c3ccc4c(c3)CC(C)N4C(C)=O)CC2)cc1OC (centres undefined)	–	678	–	–
C#CCOCCOCCOCCNc1nc(N2CCN(C(=O)[C@H](CCCCN)n3cc([C@@H](N)[C@H](C)CC)nn3)CC2)nc(N2CCN(C(=O)[C@H](CCC(=O)O)n3cc([C@@H](N)CCSC)nn3)CC2)n1	–	·	–	52.4
CC(C)CN(Cc1cc(=O)oc2cc3c(cc12)CCCC3)CC(C)C	–	–	76.5	–
CS(=O)(=O)c1ccc2nc(NC(=O)C3CC3)sc2c1	–	15.3	–	–
Cc1cc(N)n(-c2ccccn2)n1	–	–	–	–
COc1ccc([N+](=O)[O-])cc1NC(=O)C(C)Sc1nc(-c2ccccc2)cs1 (centres undefined)	–	–	0.0	–
CCN(CCCNC(=O)CCNC(=O)Cn1ccc2ccccc2c1=O)c1ccccc1	·	32.5	·	–
CC(OC(=O)CCC1CCCC1)C(=O)Nc1ccccc1[N+](=O)[O-] (centres undefined)	–	–	–	–
O=C(N/N=C/c1ccc2c(c1)OCO2)c1cc(-c2ccncc2)nc2ccccc12	–	–	–	–
O=C(NC(=S)N1CCCCC1)c1cccnc1	344	–	–	–
CC1(C(=O)Nc2nc3ccccc3s2)CC1(Br)Br (centres undefined)	–	–	–	–
CC(Oc1ccc2cc(-c3ccccc3)c(=O)oc2c1)C(=O)NCC1CCC(C(=O)O)CC1 (centres undefined)	742.7	–	–	–
O=C(/C=C/c1ccc(-c2ccccc2[N+](=O)[O-])o1)c1ccc(Br)cc1	–	–	–	–
CSc1cccc(N2CC(C(=O)N3CCN(S(=O)(=O)c4ccccc4Cl)CC3)CC2=O)c1 (centres undefined)	–	·	–	–
COC(=O)CCCC1=CC2=CC(=O)C(C)(OC(=O)c3cccs3)C(=O)C2=CN1Cc1ccccc1 (centres undefined)	–	–	–	–
O=C(Cc1csc(N2CCOCC2)n1)N/N=C/c1ccc(O)c(O)c1O	·	–	·	–
COc1ccc(S(=O)(=O)N(C)c2ccc(C(=O)N3CCC(C(N)=O)CC3)cc2)cc1OC	345	–	–	–
COc1ccc2[nH]c(=O)c(CN(C(=O)c3cccnc3)c3ccccc3)cc2c1	–	–	–	–
SMILES	SUMO Mot1 rescue	HIF activator	T cell HTS	GASC-1 inh
O=C(c1ccccn1)N1CCCC(N2CCN(c3cccc(C(F)(F)F)c3)CC2)C1 (centres undefined)	–	–	–	–
O=c1[nH]c2cc3c(cc2cc1CN(CCO)S(=O)(=O)c1ccccc1)OCCO3	–	–	–	–
O=C1N2CCCc3cccc(c32)C12Nc1ccccc1S2 (centres undefined)	·	–	·	–
O=C(NCCO)c1ccc(Oc2ccc(C(F)(F)F)cc2[N+](=O)[O-])cc1	–	–	–	–
CCCC(=O)NC(c1cccs1)c1cc(Cl)c2cccnc2c1O (centres undefined)	–	29	–	–
CCN(CC)c1ccc(/C=N/NC(=O)c2cccc(S(=O)(=O)N3CCOCC3)c2)c(O)c1	–	101.9	–	–
CC(CN1CCN(C)CC1)OC(=O)c1cccc(F)c1 (centres undefined)	–	–	–	–
CNC1(c2nnnn2-c2ccccc2C)CCOC(C)(C)C1 (centres undefined)	–	–	–	–
Cc1ccc2c(c1)c1c3n2CCCNC3CCC1 (centres undefined)	–	–	–	86.3
O=C(CN1CCCc2ccccc21)N/N=C/c1c(O)ccc2ccccc12	–	16.3	–	–
NC(=O)C1CCN(C(=O)c2cnn(-c3ccccc3)c2NC(=O)c2cccc(F)c2)CC1	–	–	–	75.3
COc1ccc(C(CNC(=O)CSc2ccc(Br)cc2C)N2CCOCC2)cc1 (centres undefined)	–	–	–	–
c1cc2c(cc1C1CCCCC1)c1c3n2CCCNC3CCC1 (centres undefined)	·	–	–	–
CCC(=O)N1CCc2cc(S(=O)(=O)N3CCN(c4cc(Cl)ccc4C)CC3)ccc21	–	–	–	–
Cc1nnc(SCC(=O)NC(C)(C)C)n1NCc1ccc(N(C)C)cc1	–	–	–	–
O=C(CNc1cccc(S(=O)(=O)N2CCCC2)c1)Nc1ccc(F)cc1F	–	–	–	–
COc1cccc(CNC(=O)CCS(=O)(=O)c2cccc3nonc23)c1	285.9	–	–	–
CCCCC(=O)NC(c1ccc(N(CC)CC)cc1)c1ccc2cccnc2c1O (centres undefined)	–	96.9	–	–
COc1ccc(NC(=S)NCc2ccc(S(N)(=O)=O)cc2)cc1OC	–	–	–	56.2
COC(=O)c1ccc(C(C(=O)NCc2ccccc2)N(Cc2ccco2)C(=O)c2cnccn2)cc1 (centres undefined)	–	174	–	–
CCCCN(CCCC)CCNC(=O)c1ccc2nc(-c3ccccc3NC(C)=O)c(=O)[nH]c2c1	561.1	–	–	–
O=C1CSC(c2ccc(F)cc2)N1c1ccccc1F (centres undefined)	–	–	–	–
Cc1cc(=O)c2cc3nc(-c4cccnc4)oc3c(Br)c2o1	–	–	0.0	–
CCOC(=O)c1c(O)c2cc(Cl)ccc2n(CC)c1=O	–	–	58	–
O=C(COC(=O)C1CCC1)NC(=O)c1ccccc1	–	–	0.0	–
SMILES	SUMO Mot1 rescue	HIF activator	T cell HTS	GASC-1 inh
O=C(NC1CCN(Cc2ccccc2)CC1)C1CCN(S(=O)(=O)c2cccc([N+](=O)[O-])c2)CC1	–	–	–	–
COc1ccc(CCNC(=O)COC(=O)Cc2c[nH]c3ccccc23)cc1OC	–	·	–	·
COc1ccc(S(=O)(=O)N(C)C[C@H]2Oc3c(NC(=O)CCC(F)(F)F)cccc3C(=O)N([C@H](C)CO)C[C@@H]2C)cc1	–	·	–	–
O=C(Nc1ccccc1N1CCN(C(=O)c2ccccc2)CC1)c1cc2ccccc2o1	264	·	–	·
Cc1ccc(C)c(NC(=O)CN(C)C(=O)c2nn(C)c(=O)c3ccccc23)c1	–	–	–	–
CCOC(=O)C(=CNc1ccc(NC2=NCC(C)S2)cc1)C(=O)OCC (centres undefined)	–	17.3	–	–
CC(=O)c1cccc(N(C(=O)c2ccccn2)C(C(=O)NC2CCCCC2)c2ccccc2)c1 (centres undefined)	–	38.6	–	–
COc1cc(OC)c2c(-c3ccccc3)cc(=O)oc2c1	319.4	–	–	–

Bioassay records: PubChem, several laboratories
